Measurements from ChEMBL document CHEMBL1629690, “Development of hexadecyloxypropyl tenofovir (CMX157) for treatment of infection caused by wild-type and nucleoside/nucleotide-resistant HIV” (Antimicrob Agents Chemother, 2010).

Assays:
Type in all cases: cell-based
[1] = system: CEM-SS; assay: Cytotoxicity against human CEM-SS cells after 24 hrs by XTT assay
How it was run: (§1)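 Six-concentration growth-inhibition test: 10 to 0.032 μM for the prodrug and TDF, up to 100 μM for TFV, with Triton X-100 run in parallel. Cell lines were split 1:2 the day before and seeded at 5 × 10^3 to 2 × 10^4 cells/well, with adherent lines left overnight. Dendritic cells were derived with GM-CSF/IL-4 for 7 days, then LPS 10 ng/ml for 2 days. Viability was read by XTT.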

[2] = Cytotoxicity against human HuH7 cells after 24 hrs by XTT assay; conditions: huh-7, 24 h; how it was run: as §1
[3] = Cytotoxicity against human dendritic cells after 24 hrs by XTT assay; how it was run: as §1
[4] = system: PBMC; assay: Cytotoxicity against PHA/IL-2-stimulated human PBMC after 24 hrs by XTT assay; how it was run: as §1
[5] = Cytotoxicity against human ME180 cells after 24 hrs by XTT assay; conditions: me-180, 24 h; how it was run: as §1
[6] = system: HeLa; assay: Cytotoxicity against human HeLa cells after 24 hrs by XTT assay; how it was run: as §1
[7] = system: HepG2; assay: Cytotoxicity against human HepG2 cells after 24 hrs by XTT assay; conditions: hepg2, 24 h; how it was run: as §1

Measured: Activity

CC(C)OC(=O)OCOP(=O)(CO[C@H](C)Cn1cnc2c(N)ncnc21)OCOC(=O)OC(C)C.O=C(O)/C=C/C(=O)O [TENOFOVIR DISOPROXIL FUMARATE]
Non-toxic: all assays above
